Cytotoxicity data for 97 molecules are collected here from ChEMBL document CHEMBL4513216, “Probing the Open Global Health Chemical Diversity Library for Multistage-Active Starting Points for Next-Generation Antimalarials” (ACS Infect Dis, 2020).

This data set can be described thus: Toxicity liver stage against HepG2, at 10uM. It is filed as cell-based. More on the design: test concentration 10 uM, cell line HepG2-A16-CD81EGFP. As to conditions: human, HepG2-A16-CD81EGFP cells; read-out: INHIBITION
Put shortly: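 Uninfected HepG2-A16-CD81EGFP cells, 3 × 10^3 per well, 1536-well, plated on prespotted compound at 10 μM final, parasite-free screening media added to match infected plates; puromycin 10 μM positive, DMSO 0.5% negative; run in parallel with 48 h PbLuc assay at 37 °C, 5% CO2; viability by CellTiter-Glo luminescence, normalized to controls.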
Regarding `CCN(CC)C[C@H]1CN2CC[C@H]1C[C@@H]2CNC(=O)Nc1ccsc1`, the cytotoxicity at 10 µM is -17.8%.

Consider `CC(C)NC(=O)NC[C@H]1OC[C@@H](NCc2cccs2)[C@@H]1O`, for which the cytotoxicity at 10 µM is -1.48%.

For `O=C(NC[C@H]1OC[C@@H](NCc2ccccc2F)[C@@H]1O)Nc1ccccc1`, the cytotoxicity at 10 µM was -7.3%.

Consider `Cc1ccccc1CSc1ncccc1C(=O)N(C)C`, for which the cytotoxicity at 10 µM is -7.24%.

For the molecule `COc1ccc(C(=O)N(CCO)Cc2ccccc2)c(OC)n1`, the cytotoxicity at 10 µM was found to be 3.33%.

Consider `O=C(c1cccnc1SCc1ccccc1)N1CCOCC1`, for which the cytotoxicity at 10 µM turned out to be 4.74%.

Turning to `O=C(N[C@H]1CCCC[C@@H]1O)c1cccc(-c2nc3ccccc3[nH]2)c1`, the cytotoxicity at 10 µM was -3.65%.

For `COCC(=O)N1CCC(=O)N(C2CCCC2)Cc2cc(F)ccc21`, the cytotoxicity at 10 µM was -3.3%.

Regarding `O=S(=O)(c1ccc(Cl)cc1)N1C[C@@H]2CCN[C@@H]2C1`, the cytotoxicity at 10 µM was -1.89%.

As to `CCc1cnc(N2CCC3(CCN(CC)C3=O)CC2)nc1`, the cytotoxicity at 10 µM turned out to be 1.61%.

Turning to `CNC(=O)N1CCC2(CC1)CN(C)c1ccc(F)cc12`, the cytotoxicity at 10 µM is -4.78%.

Regarding `c1ccc(NCc2cn3c(n2)CN(Cc2ccoc2)CC3)nc1`, the cytotoxicity at 10 µM amounted to 10.4%.

Consider `Fc1cnc(N2CCOCC3(CCCN(c4cnccn4)C3)C2)nc1` (configuration not stated), for which the cytotoxicity at 10 µM was determined as 10.6%.

Turning to `CCN1C(=O)[C@]2(CC[C@@H]3CN(C(=O)NCC(C)C)C[C@@H]32)N=C1C`, the cytotoxicity at 10 µM worked out at 9.16%.

In the case of `Cc1cc(O)c(OCC(=O)/N=c2\[nH]c(C)cs2)cn1`, the cytotoxicity at 10 µM amounted to 6.36%.

Regarding `CCn1cc(Br)c(C(=O)NCc2cnn(C)c2)n1`, the cytotoxicity at 10 µM is -11.9%.

As to `CN(C(=O)c1ccccn1)c1nnc(C2CCOC2)s1` (configuration not stated), the cytotoxicity at 10 µM was 0.07%.

As to `Nc1nc(N)c2c(n1)OC1(CCN(C(=O)CC3CCNCC3)CC1)C2`, the cytotoxicity at 10 µM turned out to be 5.41%.

As for `CN(C)c1cc(C2CCCN2C(=O)c2noc3c2CCCC3)ccn1` (configuration not stated), the cytotoxicity at 10 µM is 9.13%.

With `Cc1ccc(C(=O)N2CCOC(c3ncc(CN(C)C)[nH]3)C2)cc1F` (configuration not stated), the cytotoxicity at 10 µM worked out at 0.388%.

Take `CCN1C(=O)CC[C@@H]2N(C(=O)CCn3nccc3C)CCCC[C@@]21C`: the cytotoxicity at 10 µM is -3.41%.

For the molecule `Cc1n[nH]cc1C(=O)N1CCCC(c2cccc(-n3ccnc3)n2)C1` (configuration not stated), the cytotoxicity at 10 µM is -9.69%.

In the case of `COc1ccc(C2(c3nc(-c4cnn(C)c4)no3)CCOCC2)cc1`, the cytotoxicity at 10 µM amounted to 11.4%.

Take `Cc1ccc(NC(=O)N2CCC(CO)(Nc3ccccc3)CC2)cc1`: the cytotoxicity at 10 µM is -0.405%.

Turning to `Cc1nc(CNc2ccccc2CCC(F)(F)F)cs1`, the cytotoxicity at 10 µM was -8.47%.

On to `O=C(CC1CCCCC1)N1CCC(O)(C(F)(F)F)C1` (configuration not stated), for which the cytotoxicity at 10 µM was -6.58%.

As to `Fc1cccc(C(NCc2ncc[nH]2)c2ccccn2)c1` (configuration not stated), the cytotoxicity at 10 µM amounted to 3.95%.

Consider `COC(=O)c1ccc(NC(=O)CCc2ccco2)cc1`, for which the cytotoxicity at 10 µM was -10.5%.

On to `CCCS(=O)(=O)N1CCCN(CCCOC)CC1`, for which the cytotoxicity at 10 µM came out at 7.53%.

`O=C(NCC1CCC1)c1ccnc(-n2ccnc2)c1`: the cytotoxicity at 10 µM is -3.67%.

Regarding `COc1ccccc1N1CCN(CC(=O)NC(C)c2ccco2)CC1` (configuration not stated), the cytotoxicity at 10 µM is -2.58%.

On to `CS(=O)(=O)Nc1cccc(CNC(=O)c2cccs2)c1`, for which the cytotoxicity at 10 µM worked out at 3.86%.

For `CCCc1cc(C(=O)NCCN2C(=O)c3ccccc3C2=O)[nH]n1`, the cytotoxicity at 10 µM is 2.29%.

As to `CC(C)c1noc(OCC(=O)N(C)C(C)C)n1`, the cytotoxicity at 10 µM was -12.6%.

`NC(=O)CCNC(=O)Cc1cccc(I)c1`: the cytotoxicity at 10 µM is -1.08%.

For `O=C(CNc1cccc2c1CCCC2)Nc1ccccc1Br`, the cytotoxicity at 10 µM worked out at 11.4%.

Take `Cc1nn(C)c(N(C)C)c1CNCc1cccc(Cn2cccn2)c1`: the cytotoxicity at 10 µM was 1.88%.

As to `CCN(CC(=O)NC(C)C)S(=O)(=O)N1CCCC(C)C1` (configuration not stated), the cytotoxicity at 10 µM was 2.77%.

Turning to `Cc1nc(CC(=O)N2CCN(Cc3ccc(C#N)cc3)CC2)cs1`, the cytotoxicity at 10 µM came to 1.91%.

As to `COc1cccc2c1N(Cc1nc(C3CC3)no1)CCC2`, the cytotoxicity at 10 µM turned out to be 11.2%.

With `Cc1ncccc1C(=O)Nc1ccc2ccn(CCN(C)C)c2c1`, the cytotoxicity at 10 µM is 4.08%.

Turning to `CC1CCN(S(=O)(=O)NC2CCCCNC2=O)CC1` (configuration not stated), the cytotoxicity at 10 µM stood at 14%.

For `Cc1nc(C(NC(=O)C2CCCC2)c2ccccc2F)no1` (configuration not stated), the cytotoxicity at 10 µM was -3.79%.

`O=C(C[S+]([O-])Cc1ccccc1F)N1CCc2sccc2C1` (configuration not stated): the cytotoxicity at 10 µM was -8.02%.

Consider `CNS(=O)(=O)CC(=O)N(Cc1ccccc1)c1ccc(C)cc1`, for which the cytotoxicity at 10 µM is 2.53%.

On to `O=C(CN1CCOc2ccc(Cl)cc21)NCc1ncc[nH]1`, for which the cytotoxicity at 10 µM was -0.307%.

Take `N#CCCN(CC(F)(F)F)C(=O)c1cc(-n2cccn2)ccn1`: the cytotoxicity at 10 µM came out at 8.93%.

In the case of `Cc1ccccc1CS(=O)(=O)CC(=O)N(C)Cc1cccc(F)c1`, the cytotoxicity at 10 µM came to 4.8%.

Take `N#Cc1ccc(OC2CCN(C(=O)COCC3CCCO3)CC2)cc1` (configuration not stated): the cytotoxicity at 10 µM came out at 12.9%.

As for `CCc1noc(CN(C)C(=O)COc2cccc(Cl)c2C)n1`, the cytotoxicity at 10 µM is 3.86%.

Turning to `CCN(CC)CCCN1CCC(NC(=O)OC(C)(C)C)CC1`, the cytotoxicity at 10 µM turned out to be 5%.

Turning to `Cc1oc(C(=O)O)cc1S(=O)(=O)Nc1ccc(Cl)c(Cl)c1`, the cytotoxicity at 10 µM was -0.532%.

`CS(=O)(=O)CC1(CNc2ccc(C#N)c(C(F)(F)F)c2)CC1`: the cytotoxicity at 10 µM came to 9.95%.

For `Cn1cc(CN2CCN(Cc3nccn3C)CC2)cn1`, the cytotoxicity at 10 µM came to 15.5%.

`CC(CNC(=O)N1CCN(CC(F)F)CC1)Cc1cccs1` (configuration not stated): the cytotoxicity at 10 µM is -4.92%.

With `O=C(NCCNS(=O)(=O)c1ccc2c(c1)CCCC2)c1ccoc1`, the cytotoxicity at 10 µM was determined as 0.743%.

Regarding `CC(NCc1ccncc1)c1cc(F)ccc1N1CCN(C)CC1` (configuration not stated), the cytotoxicity at 10 µM is -2.98%.

`COCCN(Cc1ccc(F)cc1Cl)C(=O)c1cccc[n+]1[O-]`: the cytotoxicity at 10 µM was 8.81%.

In the case of `CC(C)Oc1ncc(C(=O)N2CCC(NC(=O)C3CC3)CC2)cc1Cl`, the cytotoxicity at 10 µM is -20.8%.

Consider `Cc1ccc(N2CCCN(C(=O)c3cc(Cl)c[nH]3)CC2)nn1`, for which the cytotoxicity at 10 µM is -9.12%.

Turning to `Cc1nc(C)n(CC2CN(CC(=O)Nc3cccnc3)CCO2)n1` (configuration not stated), the cytotoxicity at 10 µM was -12%.

For the molecule `Cc1ncc(-c2ccnc(N3CC[C@H](O)C3)n2)c(-c2cccnc2)n1`, the cytotoxicity at 10 µM was -8.49%.

As to `Cc1cccnc1CN1CCN(c2noc(-c3ccccc3)n2)CC1`, the cytotoxicity at 10 µM was 8.09%.

In the case of `Cc1cccc2c1nc(COCC(=O)O)n2-c1ccc(N)nc1`, the cytotoxicity at 10 µM was 1.77%.

Turning to `CCN1CCCC(CN2CCn3nc(CNC(=O)N(C)C)cc3C2)C1` (configuration not stated), the cytotoxicity at 10 µM is -2.96%.

As for `COCc1cn(C2CCN(C(=O)c3ccc(F)c(C)c3)CC2)nn1`, the cytotoxicity at 10 µM was -0.723%.

In the case of `Cc1ccoc1C(=O)N1CCC(n2cc(-c3ccsc3)nn2)CC1`, the cytotoxicity at 10 µM was determined as 5.02%.

As for `Cc1c(C)c(C)c2[nH]c(-c3cn(C4CCNCC4)nn3)nc2c1C`, the cytotoxicity at 10 µM was -0.966%.

Turning to `Cc1[nH]c(=O)[nH]c(=O)c1CN1CCCC(CCc2ccc(F)cc2F)C1` (configuration not stated), the cytotoxicity at 10 µM is -1.64%.

`CCC/C=C/c1ccc(CN2CCN(C)CC2)cn1`: the cytotoxicity at 10 µM is -8.61%.

For `C[C@@H]1CN(Cc2cc3ccccc3n2C)CC[C@]1(C)O`, the cytotoxicity at 10 µM came to 8.35%.

As to `NC(=O)c1ccc(OCCCN2C[C@H](C3CC3)[C@@H](N)C2)cc1`, the cytotoxicity at 10 µM is -0.517%.

Consider `CCN1CC(C(=O)N2CCC(Oc3ccccc3Cl)CC2)CC1=O` (configuration not stated), for which the cytotoxicity at 10 µM is -22.4%.

As to `CN(CCc1ccccc1)Cc1cc(C(=O)N2CCN(C)C(=O)C2)no1`, the cytotoxicity at 10 µM is -11.6%.

With `CNCc1cc(F)ccc1Oc1ccc(F)cc1F`, the cytotoxicity at 10 µM is -11%.

In the case of `CC(NC(=O)CSCC#N)c1ccc(F)cc1` (configuration not stated), the cytotoxicity at 10 µM was -2.51%.

`CN(C)c1ccc(C(=O)N2CCCC2c2cnn(C)c2)cn1` (configuration not stated): the cytotoxicity at 10 µM is -1.83%.

Consider `O=C(O)c1cc(S(=O)(=O)Nc2ccc(F)cc2F)cc2c1OCCO2`, for which the cytotoxicity at 10 µM is -1.2%.

For `Cn1cc(CN2CCCN(C(=O)c3ccccn3)CC2)cn1`, the cytotoxicity at 10 µM is -0.514%.

With `O=C(c1ccc2c(c1)CCCC2)N1CCN(c2cnccn2)CC1`, the cytotoxicity at 10 µM is -1.95%.

In the case of `Cc1cc2n(n1)CC(CNCc1ccc(-n3ccnc3C)nc1)CN2` (configuration not stated), the cytotoxicity at 10 µM is -11.7%.

Take `COc1ccccc1C(O)CNC(=O)Nc1cccnc1OC` (configuration not stated): the cytotoxicity at 10 µM is -14.7%.

`Cc1nc(C2CCCN2C(=O)c2ccc3c(c2)nc(C)n3C)no1` (configuration not stated): the cytotoxicity at 10 µM is -9.62%.

On to `CCn1cnnc1CNC(=O)N1CCC(C)CC1`, for which the cytotoxicity at 10 µM is 2.64%.

As for `CC(C)c1nc(C2CCCN2CCc2ccncc2)no1` (configuration not stated), the cytotoxicity at 10 µM was -10.8%.

Take `CCOc1ccnc(N2CCN(C(=O)c3cccc(C#N)c3)CC2)n1`: the cytotoxicity at 10 µM is -3.34%.

Take `O=C(CN1CCCCC1Cn1cncn1)NCCC1=CCCCC1` (configuration not stated): the cytotoxicity at 10 µM is -7.59%.

On to `O=C(NCCCNc1ccccc1)c1scnc1Cl`, for which the cytotoxicity at 10 µM turned out to be 1.83%.

As for `COCC1CN(Cc2cc(C)on2)Cc2cnn(C)c21` (configuration not stated), the cytotoxicity at 10 µM came to 6.22%.

As for `O=C(c1ccccc1)N1CCC[C@]2(C[C@@H](OCc3ccncc3)CO2)C1`, the cytotoxicity at 10 µM worked out at 5.25%.

For the molecule `O=C(NCc1ccccn1)[C@]12COC[C@H]1CN(Cc1ccccc1F)C2`, the cytotoxicity at 10 µM was determined as 6.81%.

As for `CN(C)C[C@H]1C[C@@H]2CN(Cc3ccco3)C[C@@H]2O1`, the cytotoxicity at 10 µM is -1.66%.

As for `FC1(F)CCN(Cc2ccncc2)CC12CCN(c1cnccn1)C2` (configuration not stated), the cytotoxicity at 10 µM came to 3.19%.

As for `O=C(C1CC1)N1CCC2(CCN(Cc3cccc(F)c3)CC2)CC1`, the cytotoxicity at 10 µM is -4.07%.

As to `O=C(C[C@@H]1COC[C@H]2CN(Cc3ccc(F)cc3)C[C@@H]12)N1CCCCO1`, the cytotoxicity at 10 µM was -2.26%.

With `Cc1ccc(CN2CCC3(CC2)CCN(Cc2ccco2)CC3)cc1`, the cytotoxicity at 10 µM was determined as 2.44%.

As to `O=C(NCCNS(=O)(=O)N1CCCCCC1)c1ncccc1O`, the cytotoxicity at 10 µM was -6.11%.
